Compound activity deposited in PubChem by NMMLSC.
ABCB1 block: inhibitors of human ABCB1 transporter, ABCG2 counter-screen. inhibition, % at 6.6 µM. 0.067% of 190,000 active. CCRF-Adr cells, JC-1 efflux, flow cytometry. P08183; in the data active means inhibition above about 40%;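 further: 0% = vehicle and 100% = reference inhibitor; higher value means more JC-1 retained so stronger ABCB1 efflux block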
RGS7-Gao: modulates binding of RGS7 to human Galphao | 0.35% of 220,000 active | Multiplexed bead flow cytometry; actives lie on both sides | AID 1439 | binding response (% of control), % at 10 µM; in the data active means binding response below about 49% or above about 150%; inconclusive means no clear call, values can overlap the other calls; inactive means in between;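 further: fluorescent Galphao held in activated GDP-AlF4 state binding bead-coupled RGS7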
ABCG2 inh: blocks JC-1 efflux by human ABCG2 transporter | IgMXP3 cells, flow cytometry | Q9UNQ0 | 0.1% of 190,000 active | inhibition, % at 6.6 µM;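 active means inhibition above 80%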;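 further: 0% = DMSO and 100% = nicardipine control wells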
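Test system: IgMXP3 cells (ABCG2) mixed with DDAO far-red-labelled CCRF-Adr cells (ABCB1). Reagent: JC-1 transporter substrate. Compound dosing: single test compound dose, 6.6 µM final. Times: 10 min compound exposure, 25 °C. Detection: flow cytometry of retained JC-1 fluorescence. Read-out basis: efflux inhibition in percent versus controls. Controls: nicardipine and DMSO wells.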
RGS4-Gao reg: human RGS4-Galphao interaction regulation. P09471. Multiplexed bead flow cytometry, RGS4-Galphao binding; actives lie on both sides. binding response (% of control), % at 10 µM. 0.33% of 220,000 active; in the data active means binding response below about 49% or above about 150%; inactive means in between;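 further: fluorescent Galphao activated with aluminum fluoride binding bead-coupled RGS4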
RGS16-Gao: modulates binding between human RGS16 and Galphao | bead-based flow cytometry RGS16-Galphao binding, fluorescence; actives lie on both sides | 0.38% of 220,000 active | O15492+P09471 | binding response (% of control), % at 10 µM;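 further: Galphao activated by GDP with aluminum fluoride before binding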
Target sequence (O15492 whole entry, looked up): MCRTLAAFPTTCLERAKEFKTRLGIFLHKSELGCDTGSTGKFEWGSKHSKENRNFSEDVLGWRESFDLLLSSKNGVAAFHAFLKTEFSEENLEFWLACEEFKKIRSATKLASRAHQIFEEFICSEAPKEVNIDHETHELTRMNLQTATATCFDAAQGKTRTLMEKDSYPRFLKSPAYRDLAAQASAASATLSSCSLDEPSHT
Target sequence (P09471 whole entry, looked up): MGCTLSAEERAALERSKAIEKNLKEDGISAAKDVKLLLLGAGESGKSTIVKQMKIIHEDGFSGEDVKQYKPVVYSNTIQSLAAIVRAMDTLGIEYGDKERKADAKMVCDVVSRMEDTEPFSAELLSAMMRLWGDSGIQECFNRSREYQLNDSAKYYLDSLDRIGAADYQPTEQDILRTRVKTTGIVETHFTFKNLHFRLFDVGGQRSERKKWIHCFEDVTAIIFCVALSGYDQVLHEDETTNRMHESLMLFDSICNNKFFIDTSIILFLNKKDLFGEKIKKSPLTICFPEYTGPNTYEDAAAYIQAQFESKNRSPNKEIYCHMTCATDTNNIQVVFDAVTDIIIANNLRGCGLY
RGS8-Gao reg: modulates binding of RGS8 to human Galphao | 0.34% of 220,000 active | response (percent of control binding), % at 10 µM | AID 1423 | multiplexed bead flow cytometry; actives lie on both sides; in the data active means response below about 60% or above about 140%; inactive means in between;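 further: Galphao activated as the GDP aluminium fluoride complex binding bead-coupled RGS8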
RGS4-Gao HTS: regulators of human RGS4-Galphao interaction. shares compounds with RGS16-Gao. multiplexed bead flow cytometry, RGS–Galpha-o binding. RGS4–Galpha-o binding response, % at 10 µM. 99% of 1,600 active;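 further: fluorescently labeled Galpha-o bound to GDP with aluminium fluoride binding biotinylated RGS beads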
Avidin counter: biotin-avidin bead binding disruption counter-screen; streptavidin beads, fluorescein-biotin binding, flow cytometry; 1,700 tested, under 10 active; inhibition, % at 10 µM; AID 1783; shares compounds with RGS16-Gao;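 active means inhibition above 50%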;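 further: median green fluorescence of gated singlet beads compared with DMSO control wells; 0% = DMSO wells and 100% = complete loss of bead fluorescence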
RGS8-Gao confirm: RGS8-Galphao interaction regulation, single point confirmation. shares compounds with RGS16-Gao. bead-based flow cytometry RGS8-Galphao binding, fluorescence; actives lie on both sides. binding response (% of control), % at 10 µM. 3% of 1,700 active. AID 1836; in the data active means binding response below about 72% or above about 130%; inactive means in between;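 further: Galphao activated as GDP AlF4 complex before binding bead RGS8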
RGS7-Gao single: RGS7-Galphao interaction regulation, single point confirmation | response (percent of control binding), % at 10 µM | 7.8% of 1,700 active | shares compounds with RGS16-Gao | AID 1837 | bead-based flow cytometry RGS7-Galphao binding; actives lie on both sides; in the data active means response below about 75% or above about 130%; inactive means in between;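 further: fluorescent Galphao activated with GDP and aluminum fluoride binding bead-coupled RGS7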
RGS16-Gao single: RGS16-Galphao interaction regulation, single point confirmation; shares compounds with RGS16-Gao; bead-based flow cytometry, RGS16-Galphao binding; actives lie on both sides; response (% of control binding), % at 10 µM; 4% of 1,700 active; AID 1838; in the data active means response below about 74% or above about 130%; inactive means in between;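 further: Galphao activated as the GDP aluminium fluoride complex binding bead-coupled RGS16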
RGS4-Gao confirm: RGS4-Galphao interaction regulation, single point confirmation; 4% of 1,700 active; binding response (% of control), % at 10 µM; shares compounds with RGS16-Gao; AID 1840; RGS4-Galphao binding, multiplexed bead flow cytometry; actives lie on both sides; in the data active means binding response below about 74% or above about 130%; inactive means in between
RGS19-Gao single: RGS19-Galphao interaction regulation, single point confirmation. shares compounds with RGS16-Gao. bead-based flow cytometry RGS19-Galphao binding; actives lie on both sides. response (percent of control binding), % at 10 µM. 5% of 1,700 active; in the data active means response below about 50% or above about 160%; inactive means in between;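 further: 100% = no compound control and 0% = blank background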
An asterisk follows results filed as active; ? = inconclusive; nt = no result shown; [ ] = remark or other dose. Shown are actives, neighbours in structure and some others; about 0.9% of the full set was active somewhere. Unless noted, how the calls were made is not given here.

SMILES	ABCB1 block	RGS7-Gao	ABCG2 inh	RGS4-Gao reg	RGS16-Gao	RGS8-Gao reg	Avidin counter	RGS8-Gao confirm	RGS7-Gao single	RGS16-Gao single	RGS4-Gao confirm	RGS19-Gao single	others
COc1cccc(-c2ccc(=O)n(CC(=O)Nc3ccc(S(=O)(=O)NCC(C)C)cc3)n2)c1	0	108	1	108	111	110	nt	nt	nt	nt	nt	nt
CCCn1c(C(C)NC(=O)c2ccccc2)nc2ccccc21 (configuration not stated)	2	98	2	98	102	101	nt	nt	nt	nt	nt	nt
COc1ccc(C(CC(=O)Nc2ccccc2OC)n2cccc2)cc1 (configuration not stated)	1	88	13	93	15*	75	-2	102	102	103	103	102	RGS4-Gao HTS=93*
O=C1OCC2OC(O)C(O)C(O)C2OC(=O)c2cc(O)c(O)c(O)c2-c2c(O)c(O)c3oc(=O)c4c(c(O)c(O)c5oc(=O)c2c3c54)-c2c1cc(O)c(O)c2O (configuration not stated)	nt	?	nt	48*	66	36*	0	37*	32*	75	47*	102
CCOc1ccc(NC(=S)NC(=O)c2c(Br)cnn2C)c([N+](=O)[O-])c1	1	-20*	8	-40*	224	-1.6*	-2	101	102	101	102	99
N#CN(Cc1ccccc1)Cc1ccccc1	nt	?	nt	100	101	100	nt	nt	nt	nt	nt	nt
CCCc1ccc(C(=O)NC(=O)c2ccccc2O)cc1	nt	?	nt	33*	32	53*	-1	100	98	98	99	102
CN(c1ccccc1)c1nc2ccsc2c(=O)s1	0	247*[activator]	0	127	113	97	-2	100	102	100	99	99	RGS4-Gao HTS=127*
NC(=O)NC(=O)COC(=O)c1ccc2c(c1)C(=O)N(Cc1ccccc1)C2=O	nt	?	nt	102	111	100	nt	nt	nt	nt	nt	nt
COc1ccc(Cl)cc1S(=O)(=O)N1CCN(C)CC1	0	103	1	101	107	100	nt	nt	nt	nt	nt	nt
COc1cc(C)c(NC(=O)C(=S)NCCc2ccccc2)cc1C	0	?	6	103	90	93	nt	nt	nt	nt	nt	nt
Cc1cc(C)cc(N(CC(=O)NCCSCc2ccccc2)S(C)(=O)=O)c1	1	180*[activator]	1	119	108	104	0	100	47*	82	60*	48*	RGS4-Gao HTS=119*
COc1ccc(NC(=S)N2CCCC2)cc1OC	0	105	2	102	100	99	nt	nt	nt	nt	nt	nt
CCn1nc(C)c(CNC(=O)CC2C(=O)NCCN2CC(C)(C)C)c1C (configuration not stated)	0	102	1	101	106	105	nt	nt	nt	nt	nt	nt
Cc1nc2cc(-c3ccccc3)nn2c(C)c1CCC(=O)NC(C)c1ccc2c(c1)OCCO2 (configuration not stated)	2	96	27	98	100	100	nt	nt	nt	nt	nt	nt
COc1ccc(NC(=O)C(Sc2nnc(-c3ccncc3)n2-c2ccccc2C)c2ccccc2)cc1Cl (configuration not stated)	36	101	16	101	103	102	nt	nt	nt	nt	nt	nt
